Common to all, as to format: functional
A short description of assay [1]: Antioxidant activity assessed as scavenging of DPPH at 160 uM after 30 mins by spectrophotometry. Background: The DPPH test is a chemical assay of radical scavenging.
The next assay deals with U-251. Kind of assay: Growth inhibition of human U251 cells after 48 hrs by sulforhodamine B assay. The settings on record: U-251, 48 h.
Assay [2] in a line: Growth inhibition of human NCI-ADR-RES cells after 48 hrs by sulforhodamine B assay. Background: In SRB staining, fixed cells bind dye roughly in proportion to their protein.
For another assay, the system named is 786-0. The assay can be described thus: Growth inhibition of human 786-0 cells after 48 hrs by sulforhodamine B assay. The note with it: 786-0, 48 h.
The next assay concerns NCI-H460. The assay can be described thus: Growth inhibition of human NCI-H460 cells after 48 hrs by sulforhodamine B assay. The settings on record: NCI-H460, 48 h.
For the next assay, the system named is PC-3. The assay can be described thus: Growth inhibition of human PC3 cells after 48 hrs by sulforhodamine B assay. The note with it: PC-3, 48 h.
The test system of a further assay is OVCAR-3. Kind of assay: Growth inhibition of human OVCAR3 cells after 48 hrs by sulforhodamine B assay. The note with it: OVCAR-3, 48 h.
Another assay relates to HT-29. Kind of assay: Growth inhibition of human HT-29 cells after 48 hrs by sulforhodamine B assay. The settings on record: HT-29, 48 h.
The nature of assay [3]: Antioxidant activity assessed as concentration required for 50% DPPH scavenging activity after 30 mins by spectrophotometry.
Assay [4] in a line: Antioxidant activity assessed as scavenging of DPPH at 24.2 uM up to 10 mins by spectrophotometry. The gist of the method:
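Kinetic run: reaction medium with 10 nmol DPPH radicals in ethanol and compound at the stated concentration, DPPH scavenging followed over time up to 10 min. Three independent experiments, each in triplicate.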

Assay [5] can be described thus: Antioxidant activity assessed as concentration required to scavenge 50% superoxide anions after 10 mins by spectrophotometry.
A short description of assay [6]: Antioxidant activity assessed as concentration required for 50% DPPH scavenging activity after 30 mins by spectrophotometry relative to monastrol.

Converted amounts (≈) assume the structure as drawn. The source made the active and inactive calls. No cut-off for these calls is given here. A value given as a limit tells only on which side of the number the result lay.

As for `CCOC(=O)C1=C(C)NC(=O)NC1c1cccc(O)c1` (stereo not given), the result in assay [1] was inactive. Also, the GI50 (commonly the concentration that inhibits growth by half) with U-251 was 5.1 µg/mL (≈ 18.5 µM); in assay [2], 11.7 µg/mL (≈ 42.3 µM); in the assay with 786-0 it was 26.3 µg/mL (≈ 95.2 µM); in the assay with NCI-H460, 42 µg/mL (≈ 152 µM); with PC-3, 34.7 µg/mL (≈ 126 µM); in the assay on OVCAR-3, 6 µg/mL (≈ 21.7 µM). In the assay on HT-29, this compound had a concentration for 50% growth inhibition (GI50) of 27.1 µg/mL (≈ 98.1 µM).
In the case of `CCOC(=O)C1=C(C)NC(=S)NC1c1ccccc1` (stereo not given), in [1], the result was inactive. For the same compound, the GI50 with U-251 came out at 26.6 µg/mL (≈ 96.3 µM); in [2], 27.4 µg/mL (≈ 99.1 µM); in the assay on 786-0, 27.7 µg/mL (≈ 100 µM); with NCI-H460, 28 µg/mL (≈ 101 µM); with PC-3, 42.2 µg/mL (≈ 153 µM); in the assay with OVCAR-3 it was 27.7 µg/mL (≈ 100 µM). In addition, the GI50 in the assay on HT-29 was found to be 29.8 µg/mL (≈ 108 µM).
On to `CCOC(=O)C1=C(C)NC(=O)NC1c1ccc(OC)cc1` (stereo not given), for which the outcome in [1] was inactive. For the same compound, the GI50 in the assay on U-251 is 11.6 µg/mL (≈ 40 µM); in assay [2] it was 5.7 µg/mL (≈ 19.6 µM); in the assay with 786-0 it was 24.8 µg/mL (≈ 85.4 µM); in the assay with NCI-H460 it was more than 250 µg/mL; in the assay with PC-3, 26.5 µg/mL (≈ 91.3 µM); in the assay with OVCAR-3 it was 8 µg/mL (≈ 27.6 µM). Besides, the GI50 in the assay on HT-29 amounted to 28.3 µg/mL (≈ 97.5 µM).
As to `CCOC(=O)C1=C(C)NC(=O)NC1c1ccc(O)cc1` (stereo not given), the outcome in assay [1] was inactive. Further, the GI50 with U-251 worked out at 4.2 µg/mL (≈ 15.2 µM); in [2] it was 3.2 µg/mL (≈ 11.6 µM); in the assay on 786-0 it was 25.8 µg/mL (≈ 93.4 µM); in the assay with NCI-H460 it was 40.6 µg/mL (≈ 147 µM); in the assay with PC-3, 136 µg/mL (≈ 492 µM); with OVCAR-3, 27.3 µg/mL (≈ 98.8 µM). Moreover, the GI50 in the assay with HT-29 worked out at 28.7 µg/mL (≈ 104 µM).
`CCOC(=O)C1=C(C)NC(=S)NC1c1ccc(O)c(OC)c1` (stereo not given): the IC50 – broadly, the concentration that gives 50% inhibition – in [3] is 104 µM. In [1], the Activity was 65%. In addition, the GI50 with U-251 is 88.3 µg/mL (≈ 274 µM); in [2], 59.7 µg/mL (≈ 185 µM); in the assay with 786-0 it was 30 µg/mL (≈ 93.1 µM); with NCI-H460, 180 µg/mL (≈ 560 µM); in the assay with PC-3 it was 72.6 µg/mL (≈ 225 µM); in the assay on OVCAR-3, 11 µg/mL (≈ 34.1 µM). It took 34.9 µg/mL (≈ 108 µM) to inhibit growth in the assay with HT-29 by half (GI50).
Take `CCOC(=O)C1=C(C)NC(=S)N[C@H]1c1cccc(O)c1` [S-MENASTROL]: the result in assay [1] was inactive. Besides, the GI50 with U-251 was determined as 24 µg/mL (≈ 82.1 µM); in assay [2], 22.2 µg/mL (≈ 75.9 µM); with 786-0 it was 4 µg/mL (≈ 13.7 µM); in the assay on NCI-H460 it was 10.6 µg/mL (≈ 36.3 µM); with PC-3, 5.6 µg/mL (≈ 19.2 µM); with OVCAR-3, 14.4 µg/mL (≈ 49.3 µM). The same compound yielded a GI50 with HT-29 of 29.6 µg/mL (≈ 101 µM).
For `COc1cccc2c1C(=O)c1c(O)c3c(c(O)c1C2=O)C[C@@](O)(C(=O)CO)C[C@@H]3O[C@H]1C[C@H](N)[C@H](O)[C@H](C)O1` [DOXORUBICIN], the GI50 in the assay on U-251 is 0.068 µg/mL (≈ 0.125 µM); in assay [2], 0.14 µg/mL (≈ 0.258 µM); with 786-0, 0.18 µg/mL (≈ 0.331 µM); with NCI-H460, less than 0.025 µg/mL; in the assay with PC-3, 0.24 µg/mL (≈ 0.442 µM); with OVCAR-3, 0.27 µg/mL (≈ 0.497 µM). Besides, the GI50 in the assay on HT-29 was 0.27 µg/mL (≈ 0.497 µM).
As for `CCCC1NC(=S)NC(C)=C1C(=O)OCC` (stereo not given), in [1], the result was inactive. The GI50 in the assay with U-251 was 29.2 µg/mL (≈ 120 µM); in assay [2] it was 40.3 µg/mL (≈ 166 µM); in the assay with 786-0, 27.7 µg/mL (≈ 114 µM); with NCI-H460, 22.5 µg/mL (≈ 92.8 µM); in the assay on PC-3, 42.4 µg/mL (≈ 175 µM); in the assay with OVCAR-3, 38.1 µg/mL (≈ 157 µM). Further, in the assay with HT-29, growth was halved (GI50) at 50.4 µg/mL (≈ 208 µM).
Turning to `CCOC(=O)C1=C(C)NC(=S)NC1c1ccc(OC)cc1` (stereo not given), the result in assay [1] was inactive. Moreover, the GI50 worked out at 29 µg/mL (≈ 94.7 µM) with U-251; 3.2 µg/mL (≈ 10.4 µM) in assay [2]; 25.9 µg/mL (≈ 84.5 µM) with 786-0; 31.4 µg/mL (≈ 102 µM) with NCI-H460; 5.5 µg/mL (≈ 18 µM) in the assay on PC-3; 0.99 µg/mL (≈ 3.23 µM) with OVCAR-3. The compound further registered a GI50 with HT-29 of 30.6 µg/mL (≈ 99.9 µM).
With `CCOC(=O)C1=C(C)NC(=S)NC1c1cccc(OC)c1` (stereo not given), the outcome in [1] was inactive. Further, the GI50 in the assay with U-251 worked out at 28.1 µg/mL (≈ 91.7 µM); in assay [2], 25.6 µg/mL (≈ 83.6 µM); with 786-0, 24.9 µg/mL (≈ 81.3 µM); in the assay with NCI-H460 it was 29.2 µg/mL (≈ 95.3 µM); with PC-3 it was 10.2 µg/mL (≈ 33.3 µM); in the assay on OVCAR-3, 1.3 µg/mL (≈ 4.24 µM). In the assay with HT-29, this compound came in with a GI50 of 28.3 µg/mL (≈ 92.4 µM).
Take `CCOC(=O)C1=C(C)NC(=S)NC1c1cc(OC)c(O)c(OC)c1` (stereo not given): the IC50 in [3] was 24.2 µM. For the same compound, in [1], the outcome was Active. Besides, the Activity in [4] was 370 pmol; in [5], 78 µM. For the same compound, the 50% growth inhibitory concentration (GI50) with U-251 turned out to be 0.77 µg/mL (≈ 2.18 µM); in assay [2] it was 25 µg/mL (≈ 70.9 µM); in the assay on 786-0, 13.4 µg/mL (≈ 38 µM); in the assay on NCI-H460, 65.6 µg/mL (≈ 186 µM); with PC-3, 19 µg/mL (≈ 53.9 µM); in the assay on OVCAR-3 it was 1.9 µg/mL (≈ 5.39 µM). In the assay with HT-29, this compound registered a GI50 of 28.2 µg/mL (≈ 80 µM). The fold change (FC) in assay [6] came out at 37.
On to `CCOC(=O)C1=C(C)NC(=O)NC1c1ccc(SC)cc1` (stereo not given), for which the outcome in [1] was inactive. In addition, the GI50 in the assay on U-251 stood at 8 µg/mL (≈ 26.1 µM); in [2], 2.7 µg/mL (≈ 8.81 µM); in the assay with 786-0, 2.5 µg/mL (≈ 8.16 µM); with NCI-H460, 3.6 µg/mL (≈ 11.7 µM); in the assay with PC-3 it was 9.5 µg/mL (≈ 31 µM); with OVCAR-3, 10 µg/mL (≈ 32.6 µM). For the same compound, halving of growth in the assay on HT-29 (GI50) required 10.2 µg/mL (≈ 33.3 µM).

The values above are taken from ChEMBL document CHEMBL2010753, “Free radical scavenging and antiproliferative properties of Biginelli adducts” (2012).
